Source: PubChem (several laboratories)
Arr AP2 block: inhibitors of human beta-arrestin and AP2 interaction; AID 504490; actives 0.31% (n = 340,000); FITC-arrestin peptide / GST-AP2 beads, flow cytometry; AP2 beta2 appendage carries R879A mutation; inhibition, % at 10 µM;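 active means inhibition above a set limit, near 3 SD of compounds lacking own fluorescence, cut at about 54% in these data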;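 further: plate controls were DMSO wells for no effect and 5 µM unlabelled arrestin peptide for full effect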
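Measured by: flow cytometry, FL1 (488/535 nm); Material: AP2 appendage R879A on GSH beads; Evaluation: percent response; Timing: pre-incubation 12 min, peptide binding 1 h, room temperature; Also added: 50 nM FITC-arrestin peptide; Medium: PBS with 0.05% Tween 20 and 0.1% BSA.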
HGIII-sPLA2 inh: Blocks human group III sPLA2 activity; actives 0.56% (n = 370,000); Q9NZ20; QFRET BODIPY PC-A2 liposome hydrolysis, fluorescence; inhibition, % at 12.2 µM; AID 743126;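 active means inhibition above mean plus 3 SD of compounds lying within the high and low control bounds, cut at about 19% in these data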;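 further: 0% = median of test compound wells and 100% = no enzyme DMSO wells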
Target sequence (Q9NZ20 whole entry, looked up): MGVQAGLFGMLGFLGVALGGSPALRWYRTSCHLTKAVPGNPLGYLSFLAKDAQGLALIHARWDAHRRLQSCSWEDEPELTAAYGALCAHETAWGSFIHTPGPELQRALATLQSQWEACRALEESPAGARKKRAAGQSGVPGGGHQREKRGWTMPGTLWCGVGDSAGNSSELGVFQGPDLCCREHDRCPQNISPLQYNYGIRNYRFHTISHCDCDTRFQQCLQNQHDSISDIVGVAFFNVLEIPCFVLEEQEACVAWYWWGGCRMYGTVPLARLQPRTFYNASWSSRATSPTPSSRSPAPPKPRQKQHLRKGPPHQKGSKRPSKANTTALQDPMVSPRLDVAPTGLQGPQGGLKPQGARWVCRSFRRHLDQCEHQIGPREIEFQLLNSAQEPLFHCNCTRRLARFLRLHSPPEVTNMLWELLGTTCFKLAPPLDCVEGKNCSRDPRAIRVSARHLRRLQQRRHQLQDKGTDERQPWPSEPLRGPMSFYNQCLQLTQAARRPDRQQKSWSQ
PLC-gamma1 inh: inhibitors of human phospholipase C gamma1; purified PLC-gamma1, fluorogenic substrate, fluorescence; inhibition, % at 12.2 µM; actives 0.84% (n = 370,000); AID 720700; in the data active means inhibition above about 9.5%
proCasp3 act: activates human procaspase-3; P42574; recombinant procaspase-3 D3A, Ac-DEVD-pNA absorbance 405 nm; activation, % at 8.5 µM; actives 0.11% (n = 330,000); AID 463141;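 active means activation above the mean of all tested compounds plus 3 SD, cut at about 21% in these data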;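 further: 0% = DMSO alone and 100% = DMSO wells spiked with extra 5 µM PC-3 D3A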
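Assay system – Procaspase-3 D3A mutant, all three cleavage aspartates alanine · Controls – DMSO-only low control, 5 µM PC-3 D3A high control · Schedule – 1 h compound preincubation, 2 h substrate hydrolysis at 25 °C · Signal – 405 nm absorbance of p-nitroaniline, reads at 0 and 120 min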
PLCb3 inh: inhibitors of human phospholipase C beta3 | Purified PLC-beta3, fluorogenic substrate, fluorescence | actives 0.18% (n = 370,000) | Q01970 | inhibition, % at 12.2 µM; in the data active means inhibition above about 11%;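 further: 0% = median of compound wells on plate and 100% = full blocker control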
proCasp7 act: activates human procaspase-7, counter-screen for procaspase-3 activators; actives 0.093% (n = 330,000); activation, % at 8.5 µM; recombinant procaspase-7, Ac-DEVD-pNA absorbance 405 nm; D23A/D198A/D206A triple mutant, cannot self-cleave; scale: DMSO 0, 5 µM enzyme 100;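 active means percent activation above the screen-wide mean plus 3 SD, cut at about 25% in these data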
Target sequence (P55210 whole entry D23A/D198A/D206A): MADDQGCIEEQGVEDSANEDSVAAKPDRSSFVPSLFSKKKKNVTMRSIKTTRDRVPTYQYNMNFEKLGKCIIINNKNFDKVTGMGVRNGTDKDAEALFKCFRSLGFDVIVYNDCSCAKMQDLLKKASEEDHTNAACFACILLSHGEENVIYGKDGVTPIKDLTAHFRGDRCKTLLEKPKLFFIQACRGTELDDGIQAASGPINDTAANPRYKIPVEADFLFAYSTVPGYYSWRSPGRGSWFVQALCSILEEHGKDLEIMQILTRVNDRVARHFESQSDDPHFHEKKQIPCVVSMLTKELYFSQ
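Assay system: Uncleavable procaspase-7 mutant enzyme; Input: 2 µM procaspase-7 mutant as dispensed; Also added: DEVD-pNA substrate; Medium: Zinc-free HEPES pH 7.4 with 300 mM NaCl, 0.01% Triton X-100; Timing: 1 h compound preincubation, 2 h substrate cleavage, 25 °C; Measured by: Epi-absorbance of released pNA at 405 nm, two timepoints.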
sPLA2 confirm: human GIII-sPLA2 inhibition, confirmation; actives 34% (n = 2,000); recombinant hGIII-sPLA2, BODIPY PC-A2 QFRET fluorescence; inhibition, % at 12.2 µM; shares compounds with HGIII-sPLA2 inh;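 active means mean inhibition across triplicates above the hit cutoff set in the earlier primary screen, cut at about 19% in these data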;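 further: 0% = enzyme with DMSO and 100% = DMSO wells lacking enzyme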
BODIPY interf: 535nm fluorescence interference, HGIII-sPLA2 counter-screen | AID 743282 | shares compounds with HGIII-sPLA2 inh | actives 8.5% (n = 2,000) | inhibition, % at 12.2 µM | BODIPY FL product fluorescence interference, QFRET;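 active means average inhibition above the solvent-only control mean plus 3 SD, cut at about 6% in these data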;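 further: 0% = DMSO with substrate plus product and 100% = DMSO with substrate alone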
Active calls of the source: *; i = inactive; nt = no result given. A selection: hits, their analogues and other compounds. The true share with any hit is near 1.9%.

SMILES | Arr AP2 block | HGIII-sPLA2 inh | PLC-gamma1 inh | proCasp3 act | PLCb3 inh | proCasp7 act | sPLA2 confirm | BODIPY interf
CCCC(=O)NC(c1ccccc1Cl)c1ccc2cccnc2c1O (stereo not given) | -6.8 | 30.5* | -11.4 | -3.0 | -22.9 | 10.6 | 26.1* | 1.3
C=CCN1[C@H](Cc2ccccc2)COc2cccc(N3CCSCC3)c2S1(=O)=O | nt | 1.9 | 2.4 | nt | 3.3 | nt | nt | nt
COCCN(Cc1ccc(C)cc1)C(=O)[C@H]1O[C@@H](n2ccc(=O)[nH]c2=O)[C@H](O)[C@@H]1O | nt | -5.1 | 1.8 | nt | 0.4 | nt | nt | nt
c1nc(NCC2CCCOC2)c2cc(-c3ccc4c(c3)OCO4)ccc2n1 (stereo not given) | nt | 16.7 | -88.4 | nt | -116.9 | nt | nt | nt
O=C(CNS(=O)(=O)c1ccccc1Br)OCC(=O)N1CCc2ccccc21 | 29.0 | -10.6 | 0.1 | 0.7 | -0.6 | -12.3 | nt | nt
O=C(N/N=C/c1c(O)ccc2ccccc12)c1ccc(Br)o1 | 2.2 | 19.4* | -40.8 | 8.9 | -58.6 | -12.1 | -2.2 | -2.0
O=S1(=O)c2ccc(N3CCSCC3)cc2Oc2ccccc2CN1Cc1cn(Cc2cccc(F)c2)nn1 | nt | -5.7 | 0.8 | nt | -0.5 | nt | nt | nt
CCOC(=O)C(=O)NNc1ccc(C)cc1 | -1.8 | 20.5* | -2.3 | 5.7 | -1.2 | -10.0 | 1.9 | 1.0
CCC(=O)NC(c1ccc(C)cc1)c1ccc2cccnc2c1O (stereo not given) | 9.1 | 21.0* | -16.1 | 8.3 | -26.9 | -1.4 | 16.3 | -12.1
COc1cc(OC)cc(C(=O)N2CCCc3ccccc32)c1 | -3.6 | 19.5* | -2.8 | 3.5 | -6.0 | -3.2 | -0.9 | -15.9
CCOC(=O)N1CCN(C(=O)C[C@H]2C(=O)N(Cc3ccc(OC)cc3)C3=CCCCC[C@@]32C(=O)OC)CC1 | nt | -6.2 | -1.6 | nt | -3.2 | nt | nt | nt
CCOc1cccc(/C=N/NC(=S)Nc2cc(S(=O)(=O)N3CCOCC3)ccc2N2CCOCC2)c1O | 6.5 | 23.3* | i | -1.5 | i | 6.6 | 33.4* | -16.1
Oc1ccccc1/C=N/Nc1ncc(Br)cn1 | -1.9 | 28.8* | -4.0 | -5.5 | -2.1 | 0.1 | 16.5 | 31.6*
COc1ccc2ccccc2c1/C=N/NC(=S)Nc1cc(S(=O)(=O)N2CCOCC2)ccc1N1CCOCC1 | 2.6 | 1.3 | -3.7 | 4.3 | -9.4 | 4.2 | nt | nt
CN(C)S(=O)(=O)c1cccc(NC(=S)N/N=C/c2cc(Br)ccc2O)c1 | 27.0 | 38.6* | i | -30.1 | i | -18.5 | 28.1* | 10.8*
Cc1ccccc1C(=O)N1CCC1(C)C(=O)NC(C)C (stereo not given) | nt | 3.3 | -0.8 | nt | 0.8 | nt | nt | nt
O=C(Nc1ccc([N+](=O)[O-])cn1)c1cccnc1 | 2.6 | 19.5* | 1.7 | 6.3 | -1.5 | -1.9 | 4.9 | -4.0
NC(=O)CCc1c[nH]c2ccccc12 | 8.6 | -0.3 | -1.1 | 8.4 | -3.9 | 7.0 | nt | nt
COC(=O)CSc1nnc(-c2cccs2)o1 | nt | -2.3 | -2.4 | nt | -0.3 | nt | nt | nt
Cc1cc(-c2n[nH]c(=S)n2CC(C)C)cs1 | 52.4 | 19.7* | 1.5 | -7.0 | 0.0 | -16.9 | 23.5* | 0.1
CC(C)OC(=O)c1c(N)sc2c1CCCC2 | 10.8 | 19.9* | 2.1 | -6.8 | 0.0 | -8.7 | 18.0 | -3.9
CCn1c(/C=C/c2c(C)n(CC)c3ccccc23)nc2ccccc2c1=O | 2.8 | 23.9* | -1.2 | -6.4 | 0.7 | 10.2 | 0.4 | -8.6
CC1(C)CC(=O)C=C(Nc2ccc(Br)cn2)C1 | -47.3 | 21.2* | -2.7 | 2.9 | 2.0 | -1.2 | 2.3 | -8.4
COc1cccc(C(=O)NNC(=O)c2ccc3ccccc3c2O)c1 | -15.7 | 24.6* | -8.6 | 0.2 | -17.0 | -0.8 | 14.1 | 0.2
O=C(C[C@H]1C=C[C@@H](NC(=O)Cc2cccnc2)[C@@H](CO)O1)NCc1ccc2c(c1)OCO2 | nt | 1.5 | 0.1 | nt | 4.2 | nt | nt | nt
SMILES | Arr AP2 block | HGIII-sPLA2 inh | PLC-gamma1 inh | proCasp3 act | PLCb3 inh | proCasp7 act | sPLA2 confirm | BODIPY interf
COc1ccccc1N(C(=O)CCl)c1cn(C(C)=O)c2ccccc12 | 35.3 | -6.8 | -1.1 | 1.9 | -9.3 | -7.7 | nt | nt
O=C(NC(=S)N1CCCCCC1)c1cccc([N+](=O)[O-])c1 | -8.7 | 20.3* | -0.1 | 2.8 | -7.1 | -1.4 | 15.0 | -2.8
CC1=NN(c2ccccc2)C(=O)/C1=C/C=C/c1ccccc1 | -23.4 | 23.0* | 2.4 | -4.5 | -1.7 | -0.6 | 46.0* | 10.8*
COC(=O)[C@H](NC(=O)c1cc(-c2ccccc2)sc1N)C(C)C | nt | 15.4 | -10.2 | nt | -23.0 | nt | nt | nt
C=CCn1c(CSc2ccc(C)cc2)n[nH]c1=S | 1.8 | 22.1* | -0.9 | -9.8 | -5.0 | -15.9 | 24.7* | 3.0
Cc1cc(C)c2c(c1)/C(=N\N=c1\sc3ccccc3n1C)C(=O)N2 | -4.4 | -4.9 | 1.6 | 3.5 | -3.1 | -10.2 | nt | nt
Cc1c(Cl)ccc2sc(N3CCN(C(=O)C4=COCCO4)CC3)nc12 | -6.2 | -35.8 | -2.6 | 2.1 | 0.5 | 10.1 | nt | nt
N#CCCN1CCCc2cc(N=Nc3ccc(C(F)(F)F)cc3)ccc21 | -11.2 | 23.1* | 8.2 | -18.0 | -8.0 | -12.7 | 24.2* | 8.4*
Cn1c(CBr)c(C(=O)c2ccc([N+](=O)[O-])cc2)c(=O)n(C)c1=O | -9.2 | 22.1* | -1.4 | -4.1 | -5.5 | 2.5 | 5.0 | -4.1
N=C(N)SCc1nc2ccccn2c1Br | 29.9 | 29.7* | 1.6 | -6.4 | 2.6 | -8.9 | 5.0 | -4.4
O=[N+]([O-])c1ccccc1/C=N/n1c(-c2ccccc2)n[nH]c1=S | -13.7 | 19.8* | 4.0 | -7.8 | -4.3 | -18.0 | 28.5* | 1.4
CCOC(=O)N1CCN(C(=O)C[C@H]2C(=O)N(CCCOC)C3=CCCCC[C@]32C(=O)OC)CC1 | nt | 3.1 | 1.1 | nt | -0.3 | nt | nt | nt
C=C(C)CSc1nnc(-c2cc(-c3ccccc3)n[nH]2)n1N | nt | -0.8 | -2.4 | nt | 0.4 | nt | nt | nt
O=C(CC(=O)Nc1ccccc1C(F)(F)F)Nc1ccccc1C(F)(F)F | 2.5 | -56.3 | 4.2 | -4.2 | -3.8 | 8.4 | nt | nt
